The values below come from ChEMBL document CHEMBL4837193 (Eur J Med Chem, 2021).

The subject of one experiment is HeLa. Description: Antiproliferative activity against human HeLa cells assessed as cell growth inhibition after 48 hrs by MTT assay. In kind it is functional, cell-based. The procedure, abridged: (§1)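 Cells grown at 37 °C with CO2 in RPMI-1640 or DMEM plus 10% FBS. Seeded at 2 × 10³ per well, attached 24 h, then medium changed. Compound exposure 48 h at 37 °C, DMSO 0.1% as vehicle. MTT added and incubated a further 4 h. Crystals dissolved, absorbance read at 570 nm. IC50 from curve fitting, mean ± SD of three independent experiments.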
(In general: Tetrazolium assays rely on reduction of a dye to a coloured formazan, in cell work by metabolically active cells.)

Another experiment concerns HCT-116. Description: Antiproliferative activity against human HCT-116 cells assessed as cell growth inhibition after 48 hrs by MTT assay. The following applies: HCT-116, 48 h. In kind it is functional, cell-based. The essentials: as §1
For another experiment, the system named is HEK293. As to the kind of experiment: Antiproliferative activity against human HEK293 cells assessed as cell growth inhibition after 48 hrs by MTT assay. In kind it is cell-based. The following applies: HEK293, 48 h. The essentials:
as §1

For a further experiment, the system named is HepG2. As to the kind of experiment: Antiproliferative activity against human HepG2 cells assessed as cell growth inhibition after 48 hrs by MTT assay. The experiment is classed as functional, cell-based. To be noted: HepG2, 48 h. The essentials:
as §1

Another experiment relates to HT-29. As to the kind of experiment: Antiproliferative activity against human HT29 cells assessed as cell growth inhibition after 48 hrs by MTT assay. The experiment is classed as functional, cell-based. To be noted: HT-29, 48 h.
The target of another experiment is Tubulin (Homo sapiens) (UniProt P68371+Q9H4B7+P0DPH7+P68366+Q13509+Q71U36+P04350+Q3ZCM7+P07437+P68363+Q9BQE3+Q6PEY2+Q13885+Q9BVA1+Q9BUF5). As to the kind of experiment: Inhibition of tubulin polymerization (unknown origin) at 10 uM measured after 30 mins every 1 min for 20 mins by spectrophotometric method. In kind it is protein-complex assay. The procedure, abridged: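 Tubulin at 2 mg/mL in PEM buffer (100 mM PIPES pH 6.9, 1 mM MgCl2, 1 mM EGTA, 5% glycerol) preincubated on ice with compound or DMSO, then GTP added. After 0.5 h, A340 read every 1 min for 20 min at 37 °C. Plateau values used. Single-point inhibition at 10 µM; IC50 is the concentration halving polymerization at 20 min, mean ± SD of three experiments.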

Another experiment relates to A549. As to the kind of experiment: Antiproliferative activity against human A549 cells assessed as cell growth inhibition after 48 hrs by MTT assay. The experiment is classed as functional, cell-based. The following applies: A549, 48 h. The essentials: as §1
A further experiment concerns T47D. As to the kind of experiment: Antiproliferative activity against human T47D cells assessed as cell growth inhibition after 48 hrs by MTT assay. The experiment is classed as functional, cell-based.
A further experiment has as its target Tubulin. Description: Inhibition of tubulin polymerization (unknown origin) measured afer 30 mins every 1 min for 20 mins by spectrophotometric method. The experiment is classed as protein-complex assay, Homo sapiens. The procedure, abridged:
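Tubulin at 2 mg/mL in PEM buffer (100 mM PIPES pH 6.9, 1 mM MgCl2, 1 mM EGTA, 5% glycerol) preincubated on ice with compound or DMSO, then GTP added. After 0.5 h, A340 read every 1 min for 20 min at 37 °C. Plateau values used.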

In the case of `COc1cc(-c2nc3nccc(-c4cc(Cl)c(NC(C)=O)c(Cl)c4)n3n2)cc(OC)c1OC`, the IC50 in the experiment with HeLa is more than 30 µM.

`COc1ccc(-c2ccnc3nc(-c4cc(OC)c(OC)c(OC)c4)nn23)cc1[N+](=O)[O-]`: the IC50 with HeLa is more than 30 µM. On the same count and under the same terms, the same measure for `COc1ccc(-c2ccnc3nc(-c4cc(OC)c(OC)c(OC)c4)nn23)cc1OC`: more than 30 µM; for `COc1cc(-c2nc3nccc(-c4cc5ccccc5oc4=O)n3n2)cc(OC)c1OC`: more than 30 µM. As for `COc1ccc(-c2ccnc3nc(-c4cc(OC)c(OC)c(OC)c4)nn23)cc1Cl`, the IC50 in the experiment on HeLa is more than 30 µM. In the case of `COc1cc(-c2nc3nccc(-c4ccc(C(F)(F)F)cc4)n3n2)cc(OC)c1OC`, in the experiment on HeLa, the IC50 was more than 30 µM. Still for that read-out and setting: the same measure for `COc1cc(-c2nc3nccc(-c4cccs4)n3n2)cc(OC)c1OC`: more than 30 µM. For the compound `COC(=O)c1ccc(-c2ccnc3nc(-c4cc(OC)c(OC)c(OC)c4)nn23)cc1`, in the experiment on HeLa, the half-maximal inhibitory concentration (IC50) is more than 30 µM. As to `COc1cc(-c2nc3nccc(-c4cc(OC)c(OC)c(OC)c4)n3n2)cc(OC)c1OC`, the IC50 with HeLa is more than 30 µM. For `COc1cc(-c2ccnc3nc(-c4ccc(C)cc4)nn23)cc(OC)c1OC`, the IC50 in the experiment on HeLa is more than 30 µM. As to `COc1cc(-c2nc3nccc(-c4cccnc4)n3n2)cc(OC)c1OC`, in the experiment with HeLa, the IC50 is more than 30 µM. The same measure, in the same setting: the same measure for `COc1cc(-c2nc3nccc(-c4ccc(NC(C)=O)cc4)n3n2)cc(OC)c1OC`: 22.2 µM; for `COc1cc(-c2nc3nccc(-c4ccc(C)cc4)n3n2)cc(OC)c1OC`: more than 30 µM.

Take `COc1ccc(-c2nc3nccc(-c4cc(OC)c(OC)c(OC)c4)n3n2)cc1NC(C)=O`: the half-inhibitory concentration (IC50) with HCT-116 is 22.4 µM; in the experiment with HEK293, 82.1 µM; with HeLa, 0.28 µM; with HepG2, more than 100 µM; in the experiment with HT-29, 1.66 µM; in the experiment on A549 it was 34.6 µM. The IC50 in the experiment with T47D amounted to 5.67 µM. Also, the inhibition against Tubulin (Homo sapiens) was 16%. Regarding `COc1cc(-c2ccnc3nc(-c4ccc(Cl)c(Cl)c4)nn23)cc(OC)c1OC`, the half-maximal inhibitory concentration (IC50) in the experiment with HeLa is more than 30 µM. `COc1cc(-c2nc3nccc(-c4ccco4)n3n2)cc(OC)c1OC`: in the experiment on HeLa, the half-maximal inhibitory concentration (IC50) is more than 30 µM.

Regarding `COc1ccc(-c2nc3nccc(-c4cc(OC)c(OC)c(OC)c4)n3n2)cc1`, in the experiment with HeLa, the IC50 turned out to be 0.9 µM. On the same count and under the same terms, as for `COc1ccc(-c2ccnc3nc(-c4cc(OC)c(OC)c(OC)c4)nn23)cc1`, the figure is more than 30 µM; as for `COc1cc(-c2nc3nccc(-c4cccc5ccccc45)n3n2)cc(OC)c1OC`, 28.6 µM. For `COc1cc(-c2nc3nccc(-c4ccccc4C)n3n2)cc(OC)c1OC`, the IC50 with HeLa was more than 30 µM. Consider `COc1ccc(-c2nc3nccc(-c4cc(OC)c(OC)c(OC)c4)n3n2)cc1N`, for which the IC50 in the experiment on HCT-116 is more than 100 µM; in the experiment with HEK293 it was more than 100 µM; in the experiment with HeLa, 0.11 µM; against Tubulin, 12.2 µM; in the experiment on HepG2 it was 21.1 µM; in the experiment with HT-29, 83 µM. The results for the IC50 in the experiment on A549 and with T47D were 18.9 µM and 6.51 µM, respectively. For the same compound, at Tubulin (Homo sapiens), the inhibition turned out to be 49%. For the compound `COc1ccc(-c2ccnc3nc(-c4cc(OC)c(OC)c(OC)c4)nn23)cc1F`, in the experiment on HeLa, the IC50 is more than 30 µM. On the same count and under the same terms, the same measure for `COc1cc(-c2nc3nccc(-c4ccc(N)cc4)n3n2)cc(OC)c1OC`: 29.9 µM.

For the compound `COc1ccc(/C=C\c2cc(OC)c(OC)c(OC)c2)cc1O` [COMBRETASTATIN A4], the IC50 in the experiment with HepG2 amounted to 5.29 µM; with T47D, 0.027 µM. `COc1cc(-c2nc3nccc(-c4ccc(Cl)c(Cl)c4)n3n2)cc(OC)c1OC`: the IC50 in the experiment on HeLa was more than 30 µM. Still for that read-out and setting: the same measure for `COc1cc(-c2nc3nccc(-c4ccc([N+](=O)[O-])cc4)n3n2)cc(OC)c1OC`: more than 30 µM. In the case of `COc1ccc(-c2ccnc3nc(-c4cc(OC)c(OC)c(OC)c4)nn23)cc1N`, the IC50 was 91.1 µM with HCT-116; more than 100 µM in the experiment on HEK293; 0.4 µM in the experiment on HeLa; 41.2 µM in the experiment with HepG2; 11.5 µM in the experiment with HT-29; more than 100 µM in the experiment with A549. The IC50 in the experiment with T47D was more than 100 µM. On Tubulin (Homo sapiens), this compound returned an inhibition of 12%.

The term IC50 denotes the concentration at which inhibition is half-maximal. One may read the inhibition as the relative decrease from the control value, in per cent. The low end stands for a weak effect, the high end for a strong effect.
